# Data published in ChEMBL document CHEMBL5724801, “EUbOPEN Chemogenomics Library - Multiplex” (2024).
# Where “and” joins values, the source holds several entries; their conditions need not be identical. Equal entries are not always repeated.
# Test system: HEK-293T
# Assay: Multiplex assay against HEK293T
# Type: toxicity, cell-based
# Details: human
# Method in brief: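 With compound added, live cells were imaged on a CQ1 microscope at 37°C and 5% CO2; staining with Hoechst33342, BioTracker Green Microtubule Cytoskeleton Dye, MitoTracker Red and Annexin V Alexa Fluor 680 had been done at seeding. The CellPathfinder machine-learning gating scheme split cells into Hoechst high-intensity objects or normal cells, normal cells into healthy, pyknosed or fragmented nuclei, and pyknosed cells into mitotic or apoptotic. The tubulin, mitochondrial-mass and membrane-permeability phenotypes are per cents of healthy-nucleus cells.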
# [1] = 12 h, 1 µM, compound concentration 1 uM
# [2] = 12 h, 10 µM, compound concentration 10 uM
# [3] = 24 h, 1 µM, compound concentration 1 uM
# [4] = 24 h, 10 µM, compound concentration 10 uM
# [5] = 48 h, 1 µM, compound concentration 1 uM
# [6] = 48 h, 10 µM, compound concentration 10 uM
smiles,measurement,setting,value
Nc1nccc(-c2ccn3c(N)nccc23)n1,Population Apoptotic (%),[1],15.46% and 10.1%
same,Population Fragmented Nuclei (%),[1],3.18% and 4.55%
same,Population Healthy Nuclei (%),[1],68.79% and 31.17%
same,Population Hoechst High Intensity Objects (%),[1],0%
same,Population Membrane Permeable-Phenotype (%),[1],0.42% and 2.08%
same,Population Mitochondria Different-Phenotype (%),[1],32.35% and 27.08%
same,Population Mitotic Cells (%),[1],84.54% and 89.9%
same,Population Normal (%),[1],100%
same,Population Pyknosed Nuclei (%),[1],28.03% and 64.29%
same,Total Cell Count,[1],346 and 154
same,Population Apoptotic (%),[2],15.73% and 12.77%
same,Population Fragmented Nuclei (%),[2],2.41% and 4.48%
same,Population Healthy Nuclei (%),[2],66.9% and 25.37%
same,Population Hoechst High Intensity Objects (%),[2],0.34% and 0%
same,Population Membrane Permeable-Phenotype (%),[2],1.03% and 0%
same,Population Mitochondria Different-Phenotype (%),[2],38.66% and 17.65%
same,Population Mitotic Cells (%),[2],84.27% and 87.23%
same,Population Normal (%),[2],99.66% and 100%
same,Population Pyknosed Nuclei (%),[2],30.69% and 70.15%
same,Total Cell Count,[2],291 and 134
same,Population Apoptotic (%),[3],20.19% and 15.91%
same,Population Fragmented Nuclei (%),[3],1.49% and 2.84%
same,Population Healthy Nuclei (%),[3],76.43% and 34.75%
same,Population Hoechst High Intensity Objects (%),[3],0% and 2.08%
same,Population Membrane Permeable-Phenotype (%),[3],1.11% and 4.08%
same,Population Mitochondria Different-Phenotype (%),[3],17.78% and 20.41%
same,Population Mitotic Cells (%),[3],79.81% and 84.09%
same,Population Normal (%),[3],100% and 97.92%
same,Population Pyknosed Nuclei (%),[3],22.08% and 62.41%
same,Population Tubulin-Different-Phenotype (%),[3],14.44% and 12.24%
same,Population Apoptotic (%),[4],20.31% and 14.47%
same,Population Fragmented Nuclei (%),[4],1.23% and 6.87%
same,Population Healthy Nuclei (%),[4],79.14% and 35.11%
same,Population Hoechst High Intensity Objects (%),[4],0.61% and 0%
same,Population Membrane Permeable-Phenotype (%),[4],0% and 2.17%
same,Population Mitochondria Different-Phenotype (%),[4],20.93% and 19.57%
same,Population Mitotic Cells (%),[4],79.69% and 85.53%
same,Population Normal (%),[4],99.39% and 100%
same,Population Pyknosed Nuclei (%),[4],19.63% and 58.02%
same,Population Tubulin-Different-Phenotype (%),[4],11.63% and 8.7%
same,Total Cell Count,[4],328 and 131
same,Population Apoptotic (%),[5],8% and 18.75%
same,Population Fragmented Nuclei (%),[5],5.17% and 4.03%
same,Population Healthy Nuclei (%),[5],89.44% and 63.76%
same,Population Hoechst High Intensity Objects (%),[5],0.11% and 0.67%
same,Population Membrane Permeable-Phenotype (%),[5],5.66% and 3.16%
same,Population Mitochondria Different-Phenotype (%),[5],18.92% and 21.05%
same,Population Mitotic Cells (%),[5],92% and 81.25%
same,Population Normal (%),[5],99.89% and 99.33%
same,Population Apoptotic (%),[6],20% and 39.39%
same,Population Fragmented Nuclei (%),[6],5.81% and 7.8%
same,Population Healthy Nuclei (%),[6],85.77% and 68.79%
same,Population Hoechst High Intensity Objects (%),[6],0.37% and 1.4%
same,Population Membrane Permeable-Phenotype (%),[6],1.31% and 2.06%
same,Population Mitochondria Different-Phenotype (%),[6],36.24% and 23.71%
same,Population Mitotic Cells (%),[6],80% and 60.61%
same,Population Normal (%),[6],99.63% and 98.6%
same,Population Pyknosed Nuclei (%),[6],8.43% and 23.4%
NCCc1cn(S(=O)(=O)c2c(Cl)nc3sccn23)c2ccccc12.O=C(O)C(=O)O,Population Apoptotic (%),[1],37% and 52%
same,Population Fragmented Nuclei (%),[1],5% and 8%
same,Population Healthy Nuclei (%),[1],83% and 78%
same,Population Hoechst High Intensity Objects (%),[1],7% and 8%
same,Population Membrane Permeable-Phenotype (%),[1],0%
same,Population Mitochondria Different-Phenotype (%),[1],53% and 66%
same,Population Mitotic Cells (%),[1],62% and 47%
same,Population Normal (%),[1],92% and 91%
same,Population Pyknosed Nuclei (%),[1],11% and 13%
same,Population Tubulin-Different-Phenotype (%),[1],40% and 34%
same,Total Cell Count,[1],446 and 316
same,Population Apoptotic (%),[2],63% and 64%
same,Population Fragmented Nuclei (%),[2],8%
same,Population Healthy Nuclei (%),[2],49% and 67%
same,Population Hoechst High Intensity Objects (%),[2],22% and 25%
same,Population Membrane Permeable-Phenotype (%),[2],0%
same,Population Mitochondria Different-Phenotype (%),[2],96% and 97%
same,Population Mitotic Cells (%),[2],36% and 35%
same,Population Normal (%),[2],77% and 74%
same,Population Pyknosed Nuclei (%),[2],42% and 23%
same,Population Tubulin-Different-Phenotype (%),[2],88% and 82%
same,Total Cell Count,[2],292 and 209
same,Population Apoptotic (%),[3],33% and 41%
same,Population Fragmented Nuclei (%),[3],9% and 12%
same,Population Healthy Nuclei (%),[3],79% and 78%
same,Population Hoechst High Intensity Objects (%),[3],6% and 4%
same,Population Membrane Permeable-Phenotype (%),[3],1%
same,Population Mitochondria Different-Phenotype (%),[3],28% and 46%
same,Population Mitotic Cells (%),[3],66% and 58%
same,Population Normal (%),[3],93% and 95%
same,Population Pyknosed Nuclei (%),[3],11% and 8%
same,Population Tubulin-Different-Phenotype (%),[3],26% and 19%
same,Total Cell Count,[3],585 and 438
same,Population Apoptotic (%),[4],74% and 75%
same,Population Fragmented Nuclei (%),[4],14%
same,Population Healthy Nuclei (%),[4],37% and 62%
same,Population Hoechst High Intensity Objects (%),[4],34%
same,Population Membrane Permeable-Phenotype (%),[4],2%
same,Population Mitochondria Different-Phenotype (%),[4],83% and 95%
same,Population Mitotic Cells (%),[4],25% and 24%
same,Population Normal (%),[4],65%
same,Population Pyknosed Nuclei (%),[4],48% and 22%
same,Population Tubulin-Different-Phenotype (%),[4],44% and 76%
same,Total Cell Count,[4],310 and 195
same,Population Apoptotic (%),[5],23% and 47%
same,Population Fragmented Nuclei (%),[5],16% and 12%
same,Population Healthy Nuclei (%),[5],77% and 82%
same,Population Hoechst High Intensity Objects (%),[5],3% and 5%
same,Population Membrane Permeable-Phenotype (%),[5],0% and 1%
same,Population Mitochondria Different-Phenotype (%),[5],22% and 23%
same,Population Mitotic Cells (%),[5],76% and 52%
same,Population Normal (%),[5],96% and 94%
same,Population Pyknosed Nuclei (%),[5],6% and 5%
same,Population Tubulin-Different-Phenotype (%),[5],19% and 14%
same,Total Cell Count,[5],972 and 678
same,Population Apoptotic (%),[6],53% and 78%
same,Population Fragmented Nuclei (%),[6],27% and 19%
same,Population Healthy Nuclei (%),[6],24% and 47%
same,Population Hoechst High Intensity Objects (%),[6],62% and 47%
same,Population Membrane Permeable-Phenotype (%),[6],11% and 1%
same,Population Mitochondria Different-Phenotype (%),[6],74% and 75%
same,Population Mitotic Cells (%),[6],46% and 21%
same,Population Normal (%),[6],37% and 52%
same,Population Pyknosed Nuclei (%),[6],47% and 33%
same,Population Tubulin-Different-Phenotype (%),[6],55% and 52%
same,Total Cell Count,[6],294 and 212
